Compound activity deposited in PubChem by several laboratories.
Only some compounds are listed: those with a hit (about 1.7% of all), similar ones and a draw of the others.
Vif inh: inhibitors of HIV Vif | HEK293T cells, Vif self-association by quenched fluorescence, imaging, 24 h | inhibition, % at 7.49 µM | hit rate 0.35% among 340,000 | AID 602346; in the data active = inhibition above about 50%, passing the limit was not always enough; inconclusive = no clear call, values can overlap the other calls; inactive = below about 31%
Pemphigus Ab inh: inhibitors of pemphigus antibody binding to human desmoglein-3. P32926. DSG3-coupled beads, scFv-anti-DSG3-GFP binding, flow cytometry; active compounds read low. binding (percent of control), % at 10 µM. hit rate 0.48% among 310,000;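 active = binding more than 3 SD below its plate's average and above zero; inconclusive = below that plate limit but binding exactly zero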;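 also: hits lower antibody fragment binding to DSG3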
T cell HTS: T cell immune modulation candidate; hit rate 0.068% among 330,000; AID 2052; 2C CD8+ T cell-vesicle binding, flow cytometry; active compounds read low; response (vesicle binding), % at 7 µM;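 active = response, share of CD8 T cells binding vesicles, and their 90th percentile fluorescence all below set limits, cut at about 80% in these data, passing the limit was not always enough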;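 also: values below 100% mean blocked vesicle binding to the CD8+ T cells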
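Benchmarks: naked versus QL9-loaded vesicles / Assay system: purified 2C TCR transgenic mouse naive CD8+ T cells / Technique: high-throughput flow cytometry with anti-B7-1 and anti-CD8 staining / Timing: Cell–vesicle co-incubation 1.5 h at 37 °C, staining 20 min on ice / Read-out: percent CD8+ FL2 mean versus row control / Probe or stimulus: QL9-loaded Drosophila micro-vesicles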
Myeloid diff MLP: compounds promoting myeloid differentiation. ER-HoxA9 myeloid progenitors, lysozyme-GFP differentiation, flow cytometry. hit rate 1% among 360,000. calls only at 10 µM. AID 624256;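 active = normalized GFP-positive differentiation at or above the plate's own cutoff, the solvent-only control mean plus 3 SD; inconclusive = no clear call, values can overlap the other calls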;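 also: cells exposed to compound for four days before flow analysis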
* hit, by the source's call; i = inactive; u = inconclusive; x = not tested or not shown; + = active, no number.

SMILES | Vif inh | Pemphigus Ab inh | T cell HTS | Myeloid diff MLP
CC(=O)Nc1ccc(SCC(=O)Nc2ccccc2N2CCOCC2)cc1 | -9 | 88 | 641 | i
Cc1nc(C)n(CC(=O)N2CCCC(C(=O)c3ccc(C(F)(F)F)cc3)C2)n1 (stereo unspecified) | 96* | 85 | 184 | i
O=C(O)CCCCn1c(SCc2ccccc2Cl)nc2ccsc2c1=O | 59* | 96 | x | i
Nc1sccc1C(=O)NCCN1CCOCC1 | x | x | x | i
O=C(NCCN1CCC(n2c(=O)[nH]c3ccccc32)CC1)c1ccc(C(F)(F)F)cc1C(F)(F)F | x | x | x | i
CCCc1nnc(NC(=O)CCC(=O)NCc2ccccc2OC)s1 | 2 | 106 | 314 | i
CCCN1C(=O)/C(=c2\sc3nc(=O)c(Cc4ccc(C)cc4)nn3c2=O)c2ccccc21 | 2 | 68* | 215 | x
COc1cc(C(=O)NC2CC3CCCC(C2)N3Cc2ccccc2)cc(OC)c1OC (stereo unspecified) | 2 | 119 | 391 | i
CC1CCCC/C1=N\NC(=S)Nc1cccnc1 (stereo unspecified) | 1 | 78 | 277 | i
N#Cc1ccc(S(=O)(=O)N2CCCCC2c2cc(C(=O)NCc3cccnc3)no2)cc1 (stereo unspecified) | 3 | x | x | i
CCN1C(=O)C(=O)c2cc(C)ccc21 | -4 | 104 | 244 | i
CN1/C(=C\C=N\O)C(C)(C)c2ccccc21 | -8 | 96 | 269 | i
COc1ccc(-c2[nH]ncc2CN2CCN(C(=O)c3cccs3)CC2)c(F)c1 | 4 | 104 | 351 | +
COc1ccc(C2/C(=C(/O)c3ccc(C)cc3)C(=O)C(=O)N2C)cc1 (stereo unspecified) | 4 | 96 | 189 | i
Nc1c(C(=O)C2CC2)sc2nc(-c3ccccc3)cc(C(F)(F)F)c12 | 24 | 256 | 616 | +
CCCNC(=O)CCn1nc(-c2ccc(Cl)cc2)c2ccccc2c1=O | u | 80* | 321 | i
CN(C(=O)COC(=O)CN1C(=O)c2cccc([N+](=O)[O-])c2C1=O)c1ccccc1 | 2 | 77* | 497 | i
O=C(NCc1ccccc1)C1c2ccccc2OCC(=O)N1Cc1ccccc1 (stereo unspecified) | x | x | x | i
O=C(Nc1ccc2nn(-c3ccccc3)nc2c1)c1ccc2c(c1)OCCO2 | -14 | 104 | 132 | i
COc1ccc(NS(=O)(=O)c2cc([N+](=O)[O-])ccc2N/N=C\c2c(C)[nH]c3ccccc23)cc1 | 2 | 126 | 217 | +
CC1(C(=O)NS(=O)(=O)c2ccc(Cl)cc2)CCN1C(=O)Cc1ccccc1Cl (stereo unspecified) | -4 | x | x | i
C#CCOCCOCCOCCNc1nc(N2CCN(C(=O)CCCCCCCCCCNC(=O)[C@H]([C@@H](C)CC)n3cc(CCCCN=C(N)N)nn3)CC2)nc(N2CCN(C(=O)CCCCCCCCCCNC(=O)[C@H](CO)n3cc(CCCCCN)nn3)CC2)n1 | 21 | 124 | 480 | i
Cc1cccn2c(=O)c(/C=C(\C#N)C(=O)NCc3ccco3)c(N3CCCCC3)nc12 | -18 | 99 | 303 | +
COc1ccc(O)c(/C=N/n2c(-c3ccco3)csc2=Nc2cccnc2)c1 | 8 | 1.2* | 489 | i
COc1ccc2cc(-c3ccn[nH]3)ccc2c1 | -16 | 323 | 187 | +
SMILES | Vif inh | Pemphigus Ab inh | T cell HTS | Myeloid diff MLP
CC(C)c1ccc(C2CC(=O)c3cnc(N4CCc5ccccc5C4)nc3C2)cc1 (stereo unspecified) | -3 | 96 | 135 | i
O=C(NCCCl)Nc1ccccc1OCCOc1ccccc1NC(=O)NCCCl | 17 | 105 | 214 | i
Cc1cn([C@H]2C[C@H](O)[C@@H](/C=C/C(=O)NCCC(c3ccccc3)c3ccccc3)O2)c(=O)[nH]c1=O | -3 | x | x | i
C=CCc1cccc(C=Nc2c[nH]c(=O)[nH]c2=O)c1O | -5 | 235 | 312 | i
CC(=O)c1ccc(C(=O)N2CCCC(CCC(=O)N(C)CCc3ccccn3)C2)s1 (stereo unspecified) | 13 | 100 | 265 | +
CC(C)Cn1c(N)c(C(=O)COC(=O)Cc2cccc(C(F)(F)F)c2)c(=O)n(C)c1=O | -6 | 106 | 295 | i
CCOc1ccc(N2C(=O)CC(NCCNc3ccc([N+](=O)[O-])cn3)C2=O)cc1 (stereo unspecified) | -2 | 81 | 238 | i
CCOc1ccc(C(=O)N2CCCC2C(=O)O)cc1 (stereo unspecified) | 0 | 95 | 0 | +
Cc1ccc(CNC(=O)CS(=O)(=O)Cc2nc(-c3ccc(C)cc3)oc2C)cc1 | -16 | 99 | 327 | u
CCOC(=O)C1(Cc2ccccc2)CCN(Cc2csc(C(C)=O)c2)CC1 | 119* | 103 | 105 | i
